The values below come from paper PMC5807869 (ACS Medicinal Chemistry Letters, 2018).

The nature of data set [1]: Metabolic stability in human liver microsomes. It is filed as in vitro ADME. (In general: Liver microsomes are a subcellular fraction often used to study metabolism.)
The nature of data set [2]: Metabolic stability in human hepatocytes. It is filed as in vitro ADME.
The nature of data set [3]: Apparent passive permeability, RRCK. It is filed as in vitro ADME, Canine.
A further data set in a line: iv/po PK in rat. Format: in vivo. The procedure, abridged:
(§1)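 Each species study used two animals per dose. Clearance is the observed plasma clearance. The same studies also gave steady-state volume of distribution, half-life, oral bioavailability and percent renal clearance.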

For another data set, the target named is PDE5A1 (Homo sapiens, UniProt O76074). Description: Phosphodiesterase SPA assay, PDE5A1. Format: biochemical. The settings on record: PDE5/2 selectivity.
Data set [4] concerns broad spectrum BioPrint panel. The experiment in a line: Broad spectrum BioPrint panel selectivity screening. The conditions noted are these: no significant activities.
Another data set is described as follows: iv/po PK in NHP. The conditions noted are these: male, cynomolgus monkey, plasma, 1 mg/kg. It is filed as in vivo, Cynomolgus monkeys. The procedure, abridged: as §1
Data set [5] is described as follows: Predicted human pharmacokinetics. The settings on record: predicted from in vitro and in vivo properties.

Structures are written as SMILES.

For the compound `Cc1nn2c(-c3c(C)nn(C)c3-c3ccc(C(F)(F)F)cc3)nc(C)c2c(=O)[nH]1` [Compound 1], the results for the CLint scaled in data set [1] and in data set [2] were 16 mL/min/kg and 18 mL/min/kg, respectively. The apparent permeability (Papp) in data set [3] (dog, MDCK) amounted to 23 ×10⁻⁶ cm/s. Besides, in “iv/po PK in rat”, the “in vivo rat clearance profile” value is on record as “not show any extra-hepatic clearance pathways”.

For `Cc1nn2c(-c3c(C)nn(C)c3-c3ccc(C(F)(F)F)cc3)nc(CO)c2c(=O)[nH]1` [Compound 2, 7-(1,3-dimethyl-5-(4-(trifluoromethyl)phenyl)-1H-pyrazol-4-yl)-5-(hydroxymethyl)-2-methylimidazo[5,1-f][1,2,4]triazin-4(3H)-one], the “selectivity over other phosphodiesterases (margin)” value on PDE5A1 is reported as at least 1000 fold. Besides, the CLint scaled in data set [1] is under 8 mL/min/kg. The intrinsic clearance (CLint scaled) in data set [2] is under 0.36 mL/min/kg. Also, the “decrease of passive permeability relative to 1” value in data set [3] (RRCK Papp, 2 vs 1) was 3 fold. In addition, in data set [4], the “IC50 or EC50 in BioPrint panel” value is over 10 µM. The compound also yielded a clearance in the data set “iv/po PK in NHP” of 4 mL/min/kg. Further, in data set [5], the “predicted human plasma clearance” value is 2.9 mL/min/kg, the “predicted human t1/2” value is reported as 3.7 h and the “predicted human volume of distribution” value is 0.9 L/kg.

For the compound `Cc1nn2c(-c3c(CO)nn(C)c3-c3ccc(C(F)(F)F)cc3)nc(C)c2c(=O)[nH]1` [Compound 5], in data set [1], the CLint scaled is under 8 mL/min/kg.

Consider `Cc1nn2c(-c3c(CO)nn(C)c3-c3ccc(C(F)(F)F)cc3)nc(CO)c2c(=O)[nH]1` [Compound 6], for which the intrinsic metabolic clearance (CLint scaled) in data set [1] was under 9.2 mL/min/kg.

By CLint scaled is commonly meant the capacity of the preparation to metabolise the compound, expressed as a volume cleared per time. A lower CLint scaled goes with greater metabolic stability. The term Papp denotes a coefficient for how fast a substance crosses the barrier.
